Source: ChEMBL document CHEMBL1150660, “Lignans isolated from valerian: identification and characterization of a new olivil derivative with partial agonistic activity at A(1) adenosine receptors” (J Nat Prod, 2002)

Legend:
[1] = target: Adenosine receptor A2a (Rattus norvegicus) (UniProt P30543); test: Displacement of [3H]MSX-2 from A2A receptor in rat brain striatal membrane at 100 uM by liquid scintillation counting; format: cell membranes
Procedure, shortened: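 Rat striatal membranes (ca. 70 μg/mL protein), pretreated with 0.2 IU/mL adenosine deaminase, incubated with [3H]MSX-2 in 50 mM Tris-HCl pH 7.4 for 30 min at 25 °C. Nonspecific binding with 50 μM NECA. Filtration on GF/B filters presoaked in 0.3% polyethylenimine, scintillation counting. Percent inhibition at 100 μM, n = 3.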

[2] = target: T1, Adenosine receptor A1 (Rattus norvegicus) (UniProt P25099); test: Displacement of [3H]CCPA from adenosine A1 receptor in rat brain cortical membrane at 100 uM by liquid scintillation counting; format: cell membranes
T1 sequence (whole entry): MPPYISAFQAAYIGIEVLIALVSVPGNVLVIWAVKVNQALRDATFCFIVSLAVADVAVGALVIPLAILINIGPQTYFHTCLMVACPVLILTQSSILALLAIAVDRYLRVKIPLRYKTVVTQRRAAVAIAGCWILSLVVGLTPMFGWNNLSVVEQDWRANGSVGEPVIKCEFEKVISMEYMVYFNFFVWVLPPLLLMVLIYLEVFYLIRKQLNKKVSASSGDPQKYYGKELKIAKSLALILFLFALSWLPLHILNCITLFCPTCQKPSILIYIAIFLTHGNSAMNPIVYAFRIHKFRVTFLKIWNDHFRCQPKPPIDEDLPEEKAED
Procedure, shortened: (§1)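 Rat cortical membranes (ca. 70 μg/mL protein), pretreated with 0.2 IU/mL adenosine deaminase, incubated with [3H]CCPA in 50 mM Tris-HCl pH 7.4 for 90 min at 25 °C. Nonspecific binding with 10 μM 2-chloroadenosine. GF/B filtration, scintillation counting.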

[3] = target: T1, Adenosine receptor A1 (Rattus norvegicus); test: Agonist activity at adenosine A1 receptor in rat cortical membrane by [35S]GTPgammaS binding assay relative to control; format: functional, cell membranes
Procedure, shortened: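 Rat cortical membranes (7 μg/tube) incubated 45 min at 25 °C with 0.1-0.5 nM [35S]GTPγS in 50 mM Tris-HCl pH 7.4 with 1 mM EDTA, 5 mM MgCl2, 1 mM DTT, 10 μM GDP, 100 mM NaCl, 2 IU/mL adenosine deaminase, 0.5% BSA. Nonspecific binding with 10 μM unlabeled GTPγS. Filtration, scintillation counting; stimulation expressed as percent of basal.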

Adenosine receptor A1 [4] = target: T2, Adenosine receptor A1 (Homo sapiens, UniProt P30542); test: Displacement [3H]DPCPX from of human adenosine A1 receptor expressed in CHO cells in presence of GTP; format: cell-based
T2 sequence (P30542 whole entry): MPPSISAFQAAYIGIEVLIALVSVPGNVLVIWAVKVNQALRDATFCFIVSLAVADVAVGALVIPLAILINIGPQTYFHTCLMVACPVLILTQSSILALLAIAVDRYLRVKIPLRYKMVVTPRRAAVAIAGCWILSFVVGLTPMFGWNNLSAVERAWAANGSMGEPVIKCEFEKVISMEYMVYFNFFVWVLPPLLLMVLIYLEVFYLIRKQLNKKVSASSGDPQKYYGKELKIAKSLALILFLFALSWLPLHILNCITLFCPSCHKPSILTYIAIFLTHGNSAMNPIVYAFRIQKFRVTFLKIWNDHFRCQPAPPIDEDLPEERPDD
Procedure, shortened: (§2)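 CHO-hA1 membranes (20 μg/mL protein), competition against [3H]DPCPX with or without 100 μM GTP. Incubation in 50 mM Tris-HCl pH 7.4, 90 min at 25 °C, after adenosine deaminase pretreatment. Nonspecific binding with 10 μM DPCPX. GF/B filtration, scintillation counting. Ki values for high- and low-affinity states taken from the biphasic curve without GTP.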

Adenosine receptor A1 [5] = target: T3, Adenosine receptor A1 (Rattus norvegicus, UniProt P25099); test: Agonist activity at adenosine A1 receptor in rat cortical membrane by [35S]GTPgammaS binding assay; format: functional, cell membranes
T3 sequence (P25099 whole entry): T1 sequence (whole entry)

Adenosine receptor A1 [6] = target: T3, Adenosine receptor A1; test: Displacement of [3H]CCPA from adenosine A1 receptor in rat brain cortical membrane by liquid scintillation counting; format: cell membranes; procedure, shortened: as §1
Adenosine receptor A1 [7] = target: T2, Adenosine receptor A1; test: Displacement [3H]DPCPX from of human adenosine A1 receptor at low affinity state expressed in CHO cells; format: cell-based; procedure, shortened: as §2
Adenosine receptor A1 [8] = target: T2, Adenosine receptor A1; test: Displacement [3H]DPCPX from of human adenosine A1 receptor at high affinity state expressed in CHO cells; format: cell-based; procedure, shortened: as §2
Rattus norvegicus = species on record: Rattus norvegicus; test: Displacement of [3H]flunitrazepam from GABAA receptor in rat brain cortical membrane at 10 uM; format: cell membranes

Sequence of Adenosine receptor A2a (Rattus norvegicus) (P30543 whole entry): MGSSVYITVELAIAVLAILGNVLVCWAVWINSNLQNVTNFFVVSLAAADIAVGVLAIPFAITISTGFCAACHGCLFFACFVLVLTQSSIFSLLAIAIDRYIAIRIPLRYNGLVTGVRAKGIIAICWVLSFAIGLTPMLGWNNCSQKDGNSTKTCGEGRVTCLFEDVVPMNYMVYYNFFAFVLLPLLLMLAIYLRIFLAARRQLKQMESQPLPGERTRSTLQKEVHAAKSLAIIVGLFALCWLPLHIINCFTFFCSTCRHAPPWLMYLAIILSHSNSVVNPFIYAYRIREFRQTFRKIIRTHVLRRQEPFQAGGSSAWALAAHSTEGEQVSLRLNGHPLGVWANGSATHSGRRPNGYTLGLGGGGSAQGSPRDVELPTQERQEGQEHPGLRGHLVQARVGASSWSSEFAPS

inhibition [1] | inhibition [2] | Activity [3] | Structure (SMILES) | other results
0% | 29% |  | COc1cc([C@H]2OC[C@](O)(Cc3ccc(O[C@@H]4O[C@H](CO)[C@@H](O)[C@H](O)[C@H]4O)c(OC)c3)[C@]2(O)CO)ccc1O | 
 |  | 193% | OC[C@H]1O[C@@H](n2cnc3c(NC4CCCC4)ncnc32)[C@H](O)[C@@H]1O | 
11% | 29% |  | COc1cc([C@H]2OC[C@H](Cc3ccc(O[C@@H]4O[C@H](CO)[C@@H](O)[C@H](O)[C@H]4O)c(OC)c3)[C@]2(O)CO)ccc1O | 

Second part, the compound before the results:

Structure (SMILES) | inhibition [1] | inhibition [2] | Activity [3] | other results
COc1cc([C@H]2OC[C@](O)(Cc3ccc(O[C@@H]4O[C@H](CO)[C@@H](O)[C@H](O)[C@H]4O)c(OC)c3)[C@@H]2COC[C@H]2O[C@@](CO)(O[C@H]3O[C@H](CO)[C@@H](O)[C@H](O)[C@H]3O)[C@@H](O)[C@@H]2O)ccc1O | 49% | 80% | 126% | Ki (Adenosine receptor A1 [4]): 31 µM; EC50 (Adenosine receptor A1 [5]): 3.98 µM; Ki (Adenosine receptor A1 [6]): 5.28 µM; Ki (Adenosine receptor A1 [7]): 23.6 µM; Ki (Adenosine receptor A1 [8]): 0.026 µM
Cn1c(=O)c2c(ncn2C)n(C)c1=O | 58% |  |  | 
COc1cc([C@H]2OC[C@H]3[C@@H]2CO[C@@H]3c2ccc(O[C@@H]3O[C@H](CO)[C@@H](O)[C@H](O)[C@H]3O)c(OC)c2)ccc1O[C@@H]1O[C@H](CO)[C@@H](O)[C@H](O)[C@H]1O |  |  |  | Activity (Rattus norvegicus): 23%
